Drawing on ChEMBL document CHEMBL1125868, “Antidopaminergic effects of the stereoisomers of N-[(1-alkyl-2- pyrrolidinyl)methyl]-5-sulfamoylbenzamides and -2,3-dihydrobenzofuran-7-carboxamides” (J Med Chem, 1991), this text covers ED50 and Ki for 16 compounds.

The term ED50 denotes the dose at which the effect has come halfway, by size or by number of responders. Read a high ED50 as weaker potency. As usually defined, the Ki is the equilibrium dissociation constant of an inhibitor or competing ligand from its target.

For one experiment, the system named is Mus musculus. The experiment can be described thus: Ability to inhibit apomorphine induced hyperactivity in mice after intraperitoneal administration. The format is functional. Conditions: ip. Summed up: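 Male mice in groups of three, dosed ip 1 h before apomorphine HCl 0.5 mg/kg sc. Motor activity counted for 20 min right after apomorphine.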
The next experiment deals with D(2) dopamine receptor (Rattus norvegicus, UniProt P61169). The experiment can be described thus: Binding affinity towards dopamine receptor D2 using as [3H]-spiperone radioligand. An outline of the steps:
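Rat striatal membranes washed in 50 mM Tris-HCl pH 7.7, then resuspended in 50 mM Tris-HCl pH 7.1 with NaCl, KCl, CaCl2, MgCl2, ascorbate and 10 μM pargyline, preincubated 10 min at 37 °C. Incubated with [3H]spiperone (0.2 nM final) for 20 min at 37 °C, then filtered. IC50 read from concentration-inhibition curves.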

Experiment [1] has as its system Dopamine receptor (Mus musculus). The experiment can be described thus: Inhibitory effects on the hyperactivity against dopamine receptor after peroral administration.

D(2) dopamine receptor, sequence (P61169 whole entry): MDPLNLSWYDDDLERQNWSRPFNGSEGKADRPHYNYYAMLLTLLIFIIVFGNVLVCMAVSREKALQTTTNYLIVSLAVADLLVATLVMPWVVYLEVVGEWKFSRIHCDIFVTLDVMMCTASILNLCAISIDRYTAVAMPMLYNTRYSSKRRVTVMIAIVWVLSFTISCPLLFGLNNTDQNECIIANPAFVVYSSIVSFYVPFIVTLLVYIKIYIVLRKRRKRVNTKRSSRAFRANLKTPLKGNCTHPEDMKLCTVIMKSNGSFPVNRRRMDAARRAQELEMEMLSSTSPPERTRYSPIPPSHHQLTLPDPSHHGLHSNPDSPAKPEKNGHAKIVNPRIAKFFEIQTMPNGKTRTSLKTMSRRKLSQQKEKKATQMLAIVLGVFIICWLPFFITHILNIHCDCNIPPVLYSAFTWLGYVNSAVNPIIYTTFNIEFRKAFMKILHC

`CCCCN1CCC[C@@H]1CNC(=O)c1cc(S(N)(=O)=O)cc2c1O[C@@H](C)C2` returned an ED50 in the experiment on Mus musculus of 3.7 mg/kg. Besides, the affinity on D(2) dopamine receptor corresponds to a Ki of 9.4 nM.
Turning to `CCN1CCC[C@H]1CNC(=O)c1cc(S(N)(=O)=O)ccc1OC` [LEVOSULPIRIDE], in the experiment on Mus musculus, the ED50 is 9.3 mg/kg.
As for `CCCCCCN1CCC[C@H]1CNC(=O)c1cc(S(N)(=O)=O)ccc1OC`, the ED50 (with Mus musculus; in experiment [1]) was more than 100 mg/kg in each case. The same compound showed a Ki on D(2) dopamine receptor of 1400 nM.
As to `CCN1CCC[C@@H]1CNC(=O)c1cc(S(N)(=O)=O)ccc1OC`, the ED50 with Mus musculus was more than 250 mg/kg.
Regarding `CCCCN1CCC[C@@H]1CNC(=O)c1cc(S(N)(=O)=O)ccc1OC`, the values for the median effective dose (ED50) (in the experiment with Mus musculus; in experiment [1]) were 92.3 mg/kg and 184 mg/kg, respectively. The same compound gave a Ki at D(2) dopamine receptor of 230 nM.
Compound `CCCCCCN1CCC[C@@H]1CNC(=O)c1cc(S(N)(=O)=O)cc2c1O[C@@H](C)C2` returned a median effective dose (ED50) in the experiment with Mus musculus of 12.2 mg/kg. At D(2) dopamine receptor, the inhibitory constant (Ki) was found to be 6.7 nM.
Take `CCN1CCC[C@H]1CNC(=O)c1cc(S(N)(=O)=O)cc2c1O[C@H](C)C2`: the values for the ED50 (with Mus musculus; in experiment [1]) were 11 mg/kg and 87.3 mg/kg, respectively. The affinity at D(2) dopamine receptor, expressed as Ki, was 21 nM.
Taken in the same sequence, the figures for `CCN1CCC[C@@H]1CNC(=O)c1cc(S(N)(=O)=O)cc2c1O[C@@H](C)C2` were 71.7 mg/kg, 419 mg/kg and 400 nM.
The like results for `CCCCN1CCC[C@H]1CNC(=O)c1cc(S(N)(=O)=O)ccc1OC` were, in that order, 49.2 mg/kg, 135 mg/kg and 51 nM.
As to `CCN1CCC[C@@H]1CNC(=O)c1cc(S(N)(=O)=O)cc2c1O[C@H](C)C2`, the ED50 with Mus musculus amounted to 145 mg/kg. Affinity on D(2) dopamine receptor was put at a Ki of 650 nM.
`CCCCCCN1CCC[C@@H]1CNC(=O)c1cc(S(N)(=O)=O)ccc1OC`: the values for the ED50 (with Mus musculus; in experiment [1]) were 28.2 mg/kg and 65 mg/kg, respectively. For the same compound, the affinity on D(2) dopamine receptor corresponds to a Ki of 59 nM.
On to `CCCCN1CCC[C@H]1CNC(=O)c1cc(S(N)(=O)=O)cc2c1O[C@H](C)C2`, for which the median effective dose (ED50) in the experiment with Mus musculus stood at 72.1 mg/kg. Further, on D(2) dopamine receptor, the Ki was 210 nM.
Turning to `CCN1CCC[C@H]1CNC(=O)c1cc(S(N)(=O)=O)cc2c1O[C@@H](C)C2`, the figures for the ED50 (in the experiment with Mus musculus; in experiment [1]) were 5.7 mg/kg and 60.3 mg/kg, respectively. The Ki on D(2) dopamine receptor stood at 9.6 nM.
In turn, `CCCCN1CCC[C@H]1CNC(=O)c1cc(S(N)(=O)=O)cc2c1O[C@@H](C)C2` came in with an ED50 with Mus musculus of 38.8 mg/kg. The same compound registered a Ki at D(2) dopamine receptor of 95 nM.
Compound `CCCCCCN1CCC[C@H]1CNC(=O)c1cc(S(N)(=O)=O)cc2c1O[C@@H](C)C2` yielded an ED50 with Mus musculus of more than 100 mg/kg.
On the same count and under the same terms, then `CCCCN1CCC[C@@H]1CNC(=O)c1cc(S(N)(=O)=O)cc2c1O[C@H](C)C2`, with 11.6 mg/kg.
